PLCg1 inh – PLC-gamma1 enzyme inhibitors, primary screen, biochemical, fluorescence, purified enzyme; 1-phosphatidylinositol 4,5-bisphosphate phosphodiesterase gamma-1 (Homo sapiens), P19174; fluorogenic substrate; inhibition, % at 12.2 µM; hit rate 0.84% among 370,000; in the data active means inhibition above about 9.5%
Tn6 DDE FP – inhibitors of Tn6 peptide binding to fibrin DD(E), primary screen, biochemical, fluorescence polarization, human fibrin, Tn6 probe. Fibrinogen beta chain (Homo sapiens), P02675. Fibrin DD(E) TRITC-Tn6 fluorescence polarization displacement. inhibition, % at 8.3 µM. hit rate 0.21% among 370,000;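 active means inhibition above a per-campaign cutoff: mean of compounds within control limits plus 3 SD, cut at about 15% in these data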;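 further: 0% = median of all compound wells on the plate and 100% = blocking peptide control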
Target sequence (P02675 whole entry, looked up): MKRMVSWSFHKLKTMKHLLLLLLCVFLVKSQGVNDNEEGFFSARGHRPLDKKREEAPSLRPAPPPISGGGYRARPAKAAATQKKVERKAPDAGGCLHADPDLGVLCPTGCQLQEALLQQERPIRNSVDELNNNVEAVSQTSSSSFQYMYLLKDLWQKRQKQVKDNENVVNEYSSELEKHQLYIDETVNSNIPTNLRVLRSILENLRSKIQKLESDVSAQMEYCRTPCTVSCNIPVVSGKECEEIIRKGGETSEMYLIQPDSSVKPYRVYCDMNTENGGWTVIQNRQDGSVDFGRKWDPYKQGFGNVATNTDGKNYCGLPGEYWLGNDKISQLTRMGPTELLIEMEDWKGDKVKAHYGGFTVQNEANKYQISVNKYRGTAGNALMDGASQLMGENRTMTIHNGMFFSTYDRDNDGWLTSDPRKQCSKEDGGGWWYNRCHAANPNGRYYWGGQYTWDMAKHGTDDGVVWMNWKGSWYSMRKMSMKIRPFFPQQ
DDE Tn7 FP inh – inhibitors of Tn7 peptide binding to fibrin DD(E), primary screen, biochemical, fluorescence polarization, human fibrin, Tn7 probe; Fibrinogen beta chain (Homo sapiens), P02675; FP displacement of FITC-Tn7 peptide from fibrin DD(E); 0% = median of compound wells per plate; inhibition, % at 8.3 µM; hit rate 0.13% among 370,000; AID 720508, 2013;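 active means inhibition above the mean of compounds falling within the control limits plus 3 SD of them, cut at about 14% in these data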;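 further: 0% = plate median of compound wells and 100% = 10 µM Aha-Tn7 peptide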
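assay system = human clot-derived fibrin DD(E) complex | quantity = Fibrin-DD(E) at 2 µM final | timing = 10 min preincubation, 3 h with tracer, room temperature | signal = fluorescence polarization | measure = percent inhibition | benchmarks = high control wells with 10 µM unlabelled Aha-Tn7 peptide (full inhibition) | replicates = singlicate testing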
PLCb3 inh – human PLC-beta3 inhibitors, primary screen, biochemical, fluorescence. AID 720704, 2013. inhibition, % at 12.2 µM. Purified PLC-beta3, fluorogenic substrate. 1-phosphatidylinositol 4,5-bisphosphate phosphodiesterase beta-3 (Homo sapiens), Q01970. hit rate 0.18% among 370,000; in the data active means inhibition above about 11%;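 further: 0% = median of compound wells on plate and 100% = full blocker control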
proKLK7 act – proKLK7 zymogen activators, primary screen, biochemical, fluorescence intensity; AID 652039, 2013; activation, % at 7 µM; purified proKLK7, EDANS-DABCYL substrate fluorescence; 100% is mature enzyme control, 0% vehicle; hit rate 0.9% among 370,000;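 active means activation above the mean of all tested compounds plus 3 SD, computed per campaign excluding outliers beyond control limits, cut at about 13% in these data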
NRP1-CendR mod – modulators of CendR peptide binding to NRP-1, primary screen, biochemical, fluorescence polarization, uHTS. Neuropilin-1 (Homo sapiens), O14786. FAM-RPARPAR peptide binding to NRP-1. inhibition, % at 25 µM. hit rate 0.85% among 360,000;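 active means inhibition or corrected inhibition above about 18%, plus a signal ratio from 0.5 to 1.5, limit read from the data, passing the limit was not always enough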
An asterisk follows results filed as active; i = inactive; nt = not tested or not shown. Only some compounds are listed: those with a hit (about 3% of all), similar ones and a draw of the others.

SMILES	PLCg1 inh	Tn6 DDE FP	DDE Tn7 FP inh	PLCb3 inh	proKLK7 act	NRP1-CendR mod
CCc1cc2c(=O)nc3n(c2s1)Cc1ccccc1/C3=C(/O)c1cccc([N+](=O)[O-])c1	nt	nt	nt	nt	nt	-8
CC(=O)N1CCC(C(=O)Nc2ccc(S(=O)(=O)N3CCCC(C)C3)cc2)CC1 (stereo unspecified)	-2	-3	-6	0	0	0
N=C1C(=O)OCC1c1cc(Cl)ccc1NC(=O)Nc1ccccc1 (stereo unspecified)	-52	-2	-3	-76	0	39*
O=C1c2oc3ccccc3c(=O)c2C(c2cccc(O)c2)N1CCCN1CCOCC1 (stereo unspecified)	-15	1	-8	-16	2	4
Oc1ccc(/C=N/NC(=S)Nc2cccnc2)cc1	-5	-1	1	-14	-3	23*
CC(C)(C)OC(=O)[C@H](Cc1ccccc1)NC(=O)c1nc[nH]c1C(=O)N1CCNCC1	0	14	-4	4	0	34*
Fc1cccc(-c2c(-c3ccccc3)ncc3cc(F)ccc23)c1	-3	4	-9	-3	0	12
CC(=O)c1cc(-c2ccc(-c3ccccc3)c(F)c2)c(=O)n2c1CCC2	-8	4	5	-18	0	nt
CCOc1ccccc1-c1ccc(C(=O)NCc2ccccc2)o1	-102	-12	0	-116	-8	27*
CCOP(=O)(CC(C(C)=O)C(O)c1ccccc1)OCC (stereo unspecified)	0	0	14*	0	0	-1
Nc1nc2ccc(S(=O)(=O)N3CCCCC3)cc2s1	48*	10	-2	1	1	0
COC(=O)C1=CN(Cc2ccc(OC)cc2)C=C(C(=O)OC)C1c1cc(OC)c(OC)c(OC)c1	nt	nt	nt	nt	nt	-3
Cc1ccc(C)c(S(=O)(=O)N(C)c2ccc(OC(=O)C3CCN(C(=O)Nc4ccccc4)CC3)cc2)c1	2	-1	4	2	0	25*
Nc1[nH]c(C(=O)c2ccccc2)c(-c2ccccc2[N+](=O)[O-])c1C(=O)NCCc1c[nH]c2ccccc12	-7	-4	-1	-9	0	nt
C=CC[C@@H](CC(=O)N(CCO)Cc1ccccc1)C(=O)N[C@@H](COC(=O)[C@H](CC=C)CC(=O)OC(C)(C)C)Cc1c[nH]c2ccccc12	6	-9	-19	6	1	7
COC(=O)[C@H]1C[C@@]2(N3CCCC3)c3ccccc3N[C@H]2N1S(C)(=O)=O	-3	8	-2	-3	-1	nt
CC(OC(=O)c1cc(Br)ccc1O)C(=O)Nc1ccc(S(=O)(=O)N2CCCC2)cc1 (stereo unspecified)	-11	-6	2	-15	2	25*
CCOC(=O)C1(C)C=C(Nc2ccc(OC)cc2)C(=O)N1c1ccc(OC)cc1 (stereo unspecified)	-1	3	5	-1	0	-2
O=C(c1ccc(Cl)cc1)N1CCN(c2ccc([N+](=O)[O-])c(NCc3cccnc3)c2)CC1	1	-5	-1	3	1	0
O=C(Cc1ccc(Cl)cc1)Nc1cccnc1Cl	-1	5	6	3	-1	-15
Clc1ccc(OCc2nnc(-c3ccccc3Br)o2)c(Cl)c1	3	42*	-9	4	0	2
COc1ccc(OC)c(/C=C/C(=O)NC2=NCCS2)c1	i	-2	-1	i	1	12
Oc1ccccc1-c1ccn[nH]1	3	-5	-2	4	0	32*
COc1ccc(/C=C2\SC(=S)N(CCC(=O)NC3CCCC3)C2=O)cc1OC	1	-10	2	-6	0	22*
CN(C(=O)COC(=O)c1nc(-c2ccccc2)n(-c2ccccc2)n1)C1CCS(=O)(=O)C1 (stereo unspecified)	3	0	-1	2	0	40*
SMILES	PLCg1 inh	Tn6 DDE FP	DDE Tn7 FP inh	PLCb3 inh	proKLK7 act	NRP1-CendR mod
O=C(c1ccc(-c2ccccc2)cc1)N1CCN(c2ccc3c(c2)C2CC3CCN2C(=O)OCc2ccccc2)CC1 (stereo unspecified)	-2	6	5	0	0	32*
C=CC#CC[N+]1(CC#Cc2ccccc2)CCOCC1	3	-2	-52	-6	0	21*
c1ccc2c3n(nc2c1)CCCO3	-2	6	6	0	0	32*
O=C(CSc1nc2ccccc2n1Cc1ccccc1Cl)N/N=C/c1ccccc1C(=O)O	-3	-1	8	-7	1	40*
Cc1ccc(Cn2c(=N)c(C(=O)NCCN3CCOCC3)cc3c(=O)n4ccccc4nc32)cc1	-154	-12	5	-163	1	-8
Cn1c(NCCO)nc2c(c1=O)C1(CCCCC1)Cc1ccccc1-2	i	-3	4	i	-19	6
COc1cccc(/C=C2\CC3(OC(=O)c4ccc(Cl)cc4)CCCN2C3)c1 (stereo unspecified)	1	-7	-8	-3	0	nt
Cc1nnc2n1NC(c1ccc(Cl)cc1)C(C(=O)N1CCC(C)CC1)S2 (stereo unspecified)	7	3	-3	9	-1	23*
CC(=O)Nc1ccc(CNc2ncnc3ccc(-c4c(C)noc4C)cc23)cc1	-2	2	-2	1	0	36*
COC(=O)C[C@H]1c2cc(F)ccc2S(=O)(=O)N1C(C)C	-2	-3	1	-1	0	26*
CCn1c(COc2ccc(Cl)cc2)nnc1SCC(=O)Nc1ccc(Oc2ccccc2)cc1	-2	1	1	1	0	nt
COc1ccc(N/C=C/C(=O)C(C)(C)C)cc1	-1	-2	2	-4	-1	31*
Cc1cccc(NC(=O)c2cc(-c3ccc(C)s3)nc3ccccc23)n1	i	2	-4	i	-92	-5
Cc1ccccc1C(=O)NC1CCCCN(Cc2ccc(Cl)cc2)C1=O (stereo unspecified)	0	6	-2	0	0	nt
CCC(=O)c1cn(CC(=O)Nc2ccccc2)c2ccccc12	0	7	-6	-6	0	34*
COC(=O)c1ccc(CNC(=O)C2CCC(=O)N(C3CCCCCC3)C2)cc1 (stereo unspecified)	-3	-8	1	-7	0	12
